STAT3 activator: increases IL-6 driven STAT3 reporter signal. U3A cells, IL-6 STAT3-luciferase reporter, luminescence; 100% = signal with IL-6 EC80 alone. activation (% of control), % at 5.6 µM. hit rate 0.91% among 190,000. AID 871;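 active = activation above the screen-wide mean of compound activation plus 3 SD, cut at about 130% in these data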
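Assay system – human STAT1-deficient U3A cells with stable STAT3-luciferase reporter · Also added – IL-6 (33 ng/mL) · Schedule – compound 1 h, then IL-6 6 h at 37 °C · Technique – reporter luminescence signal · Evaluation – % activation versus median of IL-6-stimulated wells · Benchmarks – IL-6-only wells as 100% reference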
STAT1 act: increases IFN-gamma driven STAT1 reporter signal; NIH 3T3 STAT1-luciferase reporter, luminescence; 100% = IFN-gamma alone, no compound; activation (% of control), % at 5.5 µM; hit rate 2.6% among 200,000; AID 932;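 active = activation above the screen-wide mean activation plus 3 SD, cut at about 130% in these data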
NF-kB expr up: compounds increasing NF-kB expression in human neuronal cells. NF-kB reporter expression; stronger effect = higher value. fold change at 12.5 µM. hit rate 1.6% among 190,000; in the data active = fold change above about 3.3
APP 5'UTR act: APP 5'UTR luciferase reporter activation | SH-SY5Y APP 5'UTR luciferase reporter, luminescence; zero percent = DMSO vehicle wells | AID 1276 | hit rate 1% among 190,000 | activation, % at 2 µM;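 active = activation above a set limit, based on mean plus 3 SD of controls, cut at about 140% in these data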
STAT1 blocker: inhibitors of IFN-gamma induced STAT1 signaling; hit rate 0.35% among 200,000; AID 920; inhibition, % at 5.5 µM; NIH 3T3 STAT1-luciferase reporter, luminescence;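 active = inhibition above a set limit, the mean inhibition across all tested compounds plus 3 SD, cut at about 34% in these data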
STAT3 inh-1: reduces IL-6 driven STAT3 reporter signal | U3A cells, IL-6 STAT3-luciferase reporter, luminescence; host cell line lacks STAT1 | hit rate 0.89% among 190,000 | inhibition, % at 5.5 µM;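 active = inhibition above the mean inhibition across all screened compounds plus 3 SD, cut at about 44% in these data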
STAT3 inh-2: STAT3 inhibition, confirmation assay; shares compounds with STAT3 inh-1; U3A cells, IL-6 STAT3 luciferase reporter, luminescence; cell line lacks STAT1; inhibition, % at 5.7 µM; hit rate 45% among 1,200; AID 1265;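 active = inhibition above the hit cutoff computed for the primary STAT3 screen, cut at about 44% in these data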
NFkB inh STAT3ct: counter-screen for STAT3 inhibitors: NF-kappaB inhibition; inhibition, % at 5.7 µM; HEK293T NF-kB luciferase reporter, TNF-alpha induced; hit rate 36% among 1,200; shares compounds with STAT3 inh-1;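 active = inhibition above the mean of solvent-only control wells plus 3 SD, cutoff set per campaign, cut at about 13% in these data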
STAT1 inh STAT3c: inhibits STAT1, counter-screen to STAT3 inhibitors; hit rate 27% among 1,200; inhibition, % at 5.7 µM; NIH 3T3 STAT1-luciferase reporter, IFN-gamma induced, luminescence; AID 1317; shares compounds with STAT3 inh-1;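 active = inhibition above the mean plus 3 SD of solvent-only control wells, limit set per screening run, cut at about 16% in these data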
Large screens that a line does not name were inactive (follow-up assays come after a bar, where shown). The list is not random: actives were taken first. Their share in the collection is about 5.1%.

CN1C(=O)C(Cl)(Cl)C(=O)c2ccccc21	none
O=C(Nc1cccc(Cl)c1)Nc1ccnc(-c2cccnc2)n1	STAT3 inh-1 54.9 | STAT3 inh-2 64.6 | NFkB inh STAT3ct inactive | STAT1 inh STAT3c inactive
Cc1cc(Cl)c(S(=O)(=O)N2CCCCCC2)cc1OCC(=O)NC1CCCCC1	STAT3 inh-1 82.0 | STAT3 inh-2 82.7 | NFkB inh STAT3ct 30.5 | STAT1 inh STAT3c 16.5
O=C(CSc1nc(-c2ccco2)cc(C(F)(F)F)n1)Nc1ccc(C(=O)N2CCCCC2)cc1	STAT3 inh-1 50.4 | STAT3 inh-2 46.5 | NFkB inh STAT3ct 14.8 | STAT1 inh STAT3c 17.7
CCOC(=O)NC(=O)CSc1nnc(C2CC2)n1Cc1ccco1	none
CCOC(=O)c1oc2cccc(OCC(O)CNC(C)C)c2c1C (stereo not given)	none
O=C(N/N=C/c1ccc2c(c1)OCO2)c1ccccn1	STAT3 inh-1 55 | STAT3 inh-2 inactive | NFkB inh STAT3ct inactive | STAT1 inh STAT3c inactive
Nc1[nH]n(-c2ccccc2)c(=O)c1N=Nc1ccc2c(c1)OCCO2	APP 5'UTR act 167.4, STAT3 inh-1 44.8 | STAT3 inh-2 inactive | NFkB inh STAT3ct inactive | STAT1 inh STAT3c inactive
O=C(Nc1ccccc1-c1ccccc1)c1cc(C(F)(F)F)cc(C(F)(F)F)c1	none
Cc1cc(C(=O)CSc2nc(N)cc(=O)[nH]2)c(C)n1-c1ccc(OC(F)F)cc1	STAT3 inh-1 64.3 | STAT3 inh-2 74.4 | NFkB inh STAT3ct 19.0 | STAT1 inh STAT3c 24.8
CCOc1cccc(C(=O)Nc2nnc(-c3ccco3)s2)c1	NF-kB expr up 3.3, STAT3 inh-1 47 | STAT3 inh-2 inactive | NFkB inh STAT3ct inactive | STAT1 inh STAT3c inactive
Cc1cc(C(=O)OCC(=O)Nc2cccc(S(=O)(=O)N(C)C)c2)c2ccccc2n1	STAT3 inh-1 47 | STAT3 inh-2 inactive | NFkB inh STAT3ct inactive | STAT1 inh STAT3c inactive
O=C(CCN1C(=O)c2ccccc2C1=O)Nc1nc2ccccc2s1	none (no result: APP 5'UTR act)
O=C(O)C1CCCCC1C(=O)Nc1cc(C(F)(F)F)ccc1Cl (stereo not given)	none
CCC(=O)Nc1ccc(C(=O)N/N=C/c2ccccc2[N+](=O)[O-])cc1	none
Cc1ccc(C(=O)NC2CCCCCC2)cc1N1CCCC1=O	none
NNC(=O)c1cccc(COc2ccccc2Br)c1	APP 5'UTR act 173.1, STAT3 inh-1 71.4 | STAT3 inh-2 60.6 | NFkB inh STAT3ct inactive | STAT1 inh STAT3c inactive
O=C(NNC(=O)c1cccnc1SCc1cccc([N+](=O)[O-])c1)c1ccccn1	none
CN1CCN(c2ncnc3c2cnn3-c2ccc(Cl)cc2)CC1	STAT3 inh-1 53 | STAT3 inh-2 inactive | NFkB inh STAT3ct inactive | STAT1 inh STAT3c inactive
CCC(=O)NC(=S)Nc1ccc(NC(=O)c2cc3ccccc3o2)c(OC)c1	none
COc1ccc(C(=O)N2CCN(c3ccc([N+](=O)[O-])c(NCCc4ccc(OC)c(OC)c4)c3)CC2)cc1	STAT3 inh-1 70 | STAT3 inh-2 87 | NFkB inh STAT3ct 42 | STAT1 inh STAT3c 29
COc1ccc(S(=O)(=O)N(n2c(C)nnc2-n2nc(C)cc2C)S(=O)(=O)c2ccc(OC)cc2)cc1	none
Cc1nc(-c2coc3cc(O)c(C)cc3c2=O)cs1	APP 5'UTR act 142, STAT3 inh-1 53 | STAT3 inh-2 inactive | NFkB inh STAT3ct inactive | STAT1 inh STAT3c inactive
O=C(COc1ccc(Br)cc1Br)NC1CCCC1	STAT1 act 140.9, STAT3 inh-1 49.2 | STAT3 inh-2 52.9 | NFkB inh STAT3ct inactive | STAT1 inh STAT3c inactive
Cc1ccc2c(COC(=O)C3=COCCO3)cc(=O)oc2c1	STAT1 act 132.5, STAT3 inh-1 43.5 | STAT3 inh-2 inactive | NFkB inh STAT3ct inactive | STAT1 inh STAT3c inactive
O=C(O)c1cccc(NC(=S)N/N=C/c2ccccc2OCc2ccc(Br)cc2)c1	none
Nc1nc2c(Cl)ccc(Cl)c2s1	STAT3 inh-1 45.6 | STAT3 inh-2 inactive | NFkB inh STAT3ct inactive | STAT1 inh STAT3c inactive

Screens: PubChem BioAssay, several laboratories
